From PubChem
bovine MsrA act = activators of bovine methionine sulfoxide reductase A; purified bovine MsrA, absorbance read-out; activation, % at 10.6 µM; hit rate 0.3% among 360,000; in the data active means activation above about 7.5%;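 further: 0% = vehicle and 100% = reference activator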
NR2E3 ag-1 = activates human NR2E3 receptor | Q9Y5X4 | CHO-S Gal4-NCOR/VP16-NR2E3 two-hybrid, luciferase | inhibition of corepressor binding, % at 3.98 µM | hit rate 0.35% among 360,000;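 active means inhibition above the mean of all tested compounds plus 3 SD, cut at about 70% in these data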;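 further: 0% = DMSO with NR2E3 transfected cells and 100% = cells lacking NR2E3 construct; higher means lower luciferase signal from less NR2E3 corepressor binding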
Target sequence (Q9Y5X4 whole entry, looked up, the tested form may be a part): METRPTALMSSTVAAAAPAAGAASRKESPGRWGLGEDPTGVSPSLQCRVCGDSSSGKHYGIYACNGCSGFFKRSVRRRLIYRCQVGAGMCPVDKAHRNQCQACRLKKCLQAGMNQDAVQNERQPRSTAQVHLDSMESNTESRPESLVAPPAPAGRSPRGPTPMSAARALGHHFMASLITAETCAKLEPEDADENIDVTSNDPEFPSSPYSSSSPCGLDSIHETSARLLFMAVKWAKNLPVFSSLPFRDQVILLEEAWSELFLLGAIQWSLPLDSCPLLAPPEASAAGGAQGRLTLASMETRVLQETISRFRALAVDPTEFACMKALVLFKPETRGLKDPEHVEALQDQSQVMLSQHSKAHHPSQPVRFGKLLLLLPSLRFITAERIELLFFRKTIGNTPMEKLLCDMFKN
NadD block = NadD (S. aureus) enzyme inhibition. purified NadD enzyme, colorimetric absorbance read-out. inhibition, % at 20 µM. hit rate 0.78% among 360,000. AID 602399; in the data active means inhibition above about 26%
MsrA inh = inhibits bovine methionine sulfoxide reductase A; purified bovine MsrA, absorbance read-out; inhibition, % at 15.5 µM; hit rate 0.75% among 360,000; in the data active means inhibition above about 4.5%;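 further: 0% = vehicle wells with enzyme and 100% = reference inhibitor wells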
GalR3 antagonist = blocks the human galanin receptor 3. O60755. HEK293 GalR3-CNG cAMP membrane potential fluorescence; galR3 body fused to GalR1 C-terminus. inhibition, % at 3 µM. hit rate 0.44% among 360,000;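 active means inhibition above the screen-wide average plus 3 SD, cut at about 13% in these data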;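 further: forskolin and galanin both at EC90 stimulate the cells; cAMP rise reported by CNG channel membrane potential dye signal; 0% = forskolin plus galanin with DMSO and 100% = forskolin alone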
NR2E3 ag-2 = activates human photoreceptor nuclear receptor NR2E3. Q9Y5X4. GST-NR2E3/biotin-RetCOR TR-FRET, 1536-well. inhibition of corepressor binding, % at 4.78 µM. hit rate 0.12% among 320,000;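 active means percent inhibition above the cutoff of mean plus 3 SD of all tested compounds, set per screening campaign, cut at about 20% in these data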;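 further: 0% = DMSO wells and 100% = biotin wells as full block of FRET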
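System: GST-tagged NR2E3 plus biotinylated RetCOR corepressor; Amount: 1.35 nM GST-tagged NR2E3 final; Dosing: single nominal compound dose of 4.8 µM; Schedule: 5 h incubation at 4 °C; Technique: TR-FRET with europium anti-GST and streptavidin-D2, 340 nm excitation; Controls: biotin wells as high control, 0.6% DMSO wells as low control.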
NadD inh conf = confirmation of Staphylococcus aureus NadD inhibitors. shares compounds with NadD block. purified S. aureus NadD, colorimetric enzyme assay. inhibition, % at 20 µM. hit rate 13% among 2,000. AID 624309; in the data active means inhibition mostly above about 42%, no sharp cut-off; inactive means mostly below about 42%
Starred values were filed as active, the others as inactive; . = no result given. Compounds with a hit are over-represented: about 2.5% of the library has one in this group of screens.

SMILES	bovine MsrA act	NR2E3 ag-1	NadD block	MsrA inh	GalR3 antagonist	NR2E3 ag-2	NadD inh conf
Cc1ccc(NC(=O)c2ccc(N/N=C/c3cccc(O)c3)c([N+](=O)[O-])c2)cc1	-5	-13	36*	1	0	-1	6
Cc1ccccc1/C=N/n1c(-c2cc(-c3ccccc3)n[nH]2)n[nH]c1=S	1	-11	53*	1	-7	0	22
COc1cccc(C2C(C#N)=C(N)OC3=C2C(=O)CC(c2ccco2)C3)c1OCc1ccc(F)cc1 (stereo unspecified)	-6	0	31*	0	-4	-2	16
O=c1[nH]c(C2CCCN(S(=O)(=O)c3cccc(Cl)c3)C2)nc2c1nnn2Cc1ccc2c(c1)OCCO2 (stereo unspecified)	-4	-1	58*	0	-2	3	57*
Cc1ccc(S(=O)(=O)Nc2ncnc3sc(C)c(C)c23)cc1	4	0	0	0	-8	2	.
O=C(N/N=C/c1ccc(Cl)c([N+](=O)[O-])c1)c1cc(-c2ccc3c4c(cccc24)CC3)n[nH]1	-3	-21	51*	-2	-1	2	1
COc1ccc(-c2nnc(NC(=O)c3cc(C)on3)s2)cc1	-9	-10	1	2	2	0	.
CCOC(=O)c1cc2c(=O)n3cccc(C)c3nc2n(Cc2ccco2)c1=NC(=O)c1ccccc1	-5	3	32*	2	-3	-2	11
COc1ccc(C2=NS(=O)(=O)N(C)C(C(=O)NCc3ccccc3)=C2)cc1OC	0	-6	-3	2	.	6	.
COc1ccccc1/C=N/OC(=O)c1ccc(F)cc1	0	-7	-9	0	-7	1	.
O=C(O)c1ccccc1NS(=O)(=O)c1ccc(NN=Cc2cccc(Cl)c2)c([N+](=O)[O-])c1	-4	-7	31*	0	-4	.	11
O=C(COc1ccc(/C=N/NC(=O)c2ccc(O)cc2)cc1)Nc1cccc([N+](=O)[O-])c1	-9	2	28*	2	-6	-4	33
CCCCC1=CC2=CC(=O)C(C)(OC(=O)c3cccs3)C(=O)C2=CO1 (stereo unspecified)	-3	13	32*	0	-3	5	47*
O=C(Cc1csc(Nc2nc(=S)[nH]c3ccccc23)n1)NCc1cccc(Cl)c1	-2	-2	32*	1	-7	1	2
COc1ccc(Br)cc1S(=O)(=O)Nc1cccc(C)n1	-4	-8	-7	1	-1	1	.
CC(C)(C)OC(=O)NCCCCCNC(=O)c1[nH]cnc1C(=O)Nc1cccc(Cl)c1	-2	-20	0	0	-8	5	.
Cc1cccc(NC(=O)c2nc[nH]c2C(=O)NCCCCCCNC(=O)c2[nH]cnc2C(=O)Nc2cccc(C)c2)c1	-1	-6	37*	-1	-3	0	4
CCn1c2ccccc2c2c3ncc4cccn4c3ccc21	-2	-24	39*	0	-7	1	5
CC(CCC(=O)NN)C1CCC2C3CCC4CC(O)CCC4(C)C3CCC12C (stereo unspecified)	-2	6	38*	0	-5	.	6
COc1cccc(C2=NOC(C(=O)N3CCN(C(=O)c4ccco4)CC3)C2)c1 (stereo unspecified)	1	-15	-5	1	-5	1	.
CCCNC(=O)c1onc(CSc2ccccc2)c1C(=O)NCCC	-2	-3	-11	1	-5	4	.
Cc1ccc(N2C(=O)c3ccccc3C2C(=O)c2cc(C)ccc2O)cc1 (stereo unspecified)	-6	-31	2	0	-10	4	.
NS(=O)(=O)c1ccc(CCNC(=O)CCCCCn2c(=S)[nH]c3ccc(Br)cc3c2=O)cc1	-7	10	31*	0	-8	6	37
N#CC/C(N)=N/Nc1nc2ccccc2nc1Cc1ccccc1	-12	17	34*	-1	-12	1	12
CC(=O)c1ccc(N(CC(=O)NCC2CCCO2)C(=O)CCC(=O)Nc2cc(C)on2)cc1 (stereo unspecified)	-13	-10	-2	0	-5	3	.
Cc1cc(/C=C(\C#N)C(=O)O)c(C)n1CCC(C)C	-5	1	0	4	-2	7	.
O=C(OCc1ccccc1)N1CCC2CC1c1cc(-c3ccccc3)ccc12 (stereo unspecified)	0	-22	2	-1	-7	.	.
